Measured values published in ChEMBL document CHEMBL1765009, “Novel hydrazine molecules as tools to understand the flexibility of vascular adhesion protein-1 ligand-binding site: toward more selective inhibitors” (J Med Chem, 2011).

Tests used:
[1] = molecular target: T1, Amine oxidase [copper-containing] 3 (Homo sapiens, UniProt Q16853); experiment: Inhibition of human recombinant VAP-1 expressed in CHO cells after 30 mins by coupled colorimetric method; type: cell-based
T1 sequence (Q16853 whole entry): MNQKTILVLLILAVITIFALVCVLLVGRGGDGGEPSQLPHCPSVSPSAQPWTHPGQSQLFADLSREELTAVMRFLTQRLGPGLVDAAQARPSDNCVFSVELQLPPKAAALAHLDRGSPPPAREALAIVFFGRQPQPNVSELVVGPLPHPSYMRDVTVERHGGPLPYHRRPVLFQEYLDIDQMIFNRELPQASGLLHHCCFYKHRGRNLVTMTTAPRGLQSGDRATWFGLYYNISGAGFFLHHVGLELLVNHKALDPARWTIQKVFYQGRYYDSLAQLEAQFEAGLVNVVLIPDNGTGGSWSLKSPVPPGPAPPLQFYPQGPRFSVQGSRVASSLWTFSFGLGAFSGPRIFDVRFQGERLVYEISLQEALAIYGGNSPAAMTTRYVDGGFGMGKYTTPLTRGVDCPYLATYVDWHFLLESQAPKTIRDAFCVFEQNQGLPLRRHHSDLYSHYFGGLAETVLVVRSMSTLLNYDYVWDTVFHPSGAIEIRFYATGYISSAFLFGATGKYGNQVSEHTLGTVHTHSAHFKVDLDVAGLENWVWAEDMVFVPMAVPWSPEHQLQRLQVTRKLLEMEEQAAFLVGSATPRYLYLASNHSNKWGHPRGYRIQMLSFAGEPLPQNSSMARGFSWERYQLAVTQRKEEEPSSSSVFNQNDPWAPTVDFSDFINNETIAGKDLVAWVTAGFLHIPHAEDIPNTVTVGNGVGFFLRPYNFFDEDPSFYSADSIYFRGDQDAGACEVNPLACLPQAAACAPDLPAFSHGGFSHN
Procedure, shortened: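 Enzyme source: clarified lysate of CHO cells stably transfected with full-length human VAP-1 cDNA. The lysate was made in 150 mM NaCl, 10 mM Tris pH 7.2, 1.5 mM MgCl2 and 1% NP40 at 4 °C overnight. Reaction started with 1 mM benzylamine, 1 h at 37 °C, A490 read. IC50 given as mean ± SEM of 2–4 experiments.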

[2] = Selectivity ratio, ratio of IC50 for rat liver MAO-A/MAO-B to IC50 for human recombinant VAP-1
Monoamine oxidase = molecular target: T2, Monoamine oxidase (Rattus norvegicus, UniProt P19643+P21396); experiment: Inhibition of rat liver MAO-A/MAO-B after 30 mins by coupled colorimetric method
T2 sequence (P19643 whole entry): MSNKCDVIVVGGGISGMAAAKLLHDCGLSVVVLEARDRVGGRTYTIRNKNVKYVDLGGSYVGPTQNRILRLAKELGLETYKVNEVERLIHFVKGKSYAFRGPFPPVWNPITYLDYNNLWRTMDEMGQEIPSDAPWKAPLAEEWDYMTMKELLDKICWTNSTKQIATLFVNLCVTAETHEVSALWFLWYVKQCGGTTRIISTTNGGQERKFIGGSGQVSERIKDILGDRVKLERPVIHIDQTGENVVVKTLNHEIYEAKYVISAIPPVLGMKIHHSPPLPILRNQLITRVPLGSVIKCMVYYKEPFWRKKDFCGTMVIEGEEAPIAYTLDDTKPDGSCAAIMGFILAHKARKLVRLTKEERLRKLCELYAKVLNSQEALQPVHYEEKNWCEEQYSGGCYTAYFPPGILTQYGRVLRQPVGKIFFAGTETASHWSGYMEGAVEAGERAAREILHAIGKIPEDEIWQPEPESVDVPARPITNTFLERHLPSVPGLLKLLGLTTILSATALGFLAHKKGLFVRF
T2 sequence (P21396 whole entry): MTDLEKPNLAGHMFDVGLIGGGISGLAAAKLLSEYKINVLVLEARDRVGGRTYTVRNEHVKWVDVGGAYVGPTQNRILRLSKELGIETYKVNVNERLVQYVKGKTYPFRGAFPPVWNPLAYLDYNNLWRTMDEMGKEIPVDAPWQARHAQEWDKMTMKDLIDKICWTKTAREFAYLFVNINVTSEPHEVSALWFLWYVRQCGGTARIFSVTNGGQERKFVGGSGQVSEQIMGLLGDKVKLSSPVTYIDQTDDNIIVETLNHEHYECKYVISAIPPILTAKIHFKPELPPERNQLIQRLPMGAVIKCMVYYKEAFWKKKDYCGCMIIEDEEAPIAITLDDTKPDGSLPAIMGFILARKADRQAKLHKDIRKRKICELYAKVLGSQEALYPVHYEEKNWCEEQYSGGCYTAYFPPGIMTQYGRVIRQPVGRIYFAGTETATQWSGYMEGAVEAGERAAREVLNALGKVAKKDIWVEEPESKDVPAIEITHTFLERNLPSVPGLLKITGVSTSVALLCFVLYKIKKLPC
Procedure, shortened: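 Enzyme source: mitochondrial fraction from rat liver (MAO A plus MAO B), homogenized in 0.1 M phosphate pH 7.4 and isolated by differential centrifugation. Coupled HRP/4-aminoantipyrine colorimetric assay with 1 mM vanillic acid as chromogen. Inhibitor (1 nM–50 µM) was preincubated 30 min at 37 °C, then tyramine added (0.5 mM final), 1 h at 37 °C, A490 read. IC50 given as mean ± SEM of 2–4 experiments.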

Row | IC50 [1] [nM] | Ratio IC50 [2] | IC50 (Monoamine oxidase) [nM] | SMILES
1 | 280 | 250 | 70000 | CN(N)[C@@H](c1ccccc1)[C@H](O)c1ccccc1
2 | 330 | 320 | 105000 | CN(N)[C@H](c1ccccc1)[C@@H](O)c1ccccc1
3 | 1060 | 90 | 99000 | CN(N)[C@H](c1ccccc1)[C@H](O)c1ccccc1
4 | 1180 | 72 | 85000 | CN(N)[C@@H](c1ccccc1)[C@@H](O)c1ccccc1
5 | 40 | 250 | 9900 | NNC[C@H](O)c1ccccc1
6 | 150 | 65 | 9800 | NNC[C@@H](O)c1ccccc1
7 | 50000 | 0.7 | 34000 | NN[C@@H](c1ccccc1)[C@H](O)c1ccccc1 (relative stereo)
8 | 1200 | 9 | 11000 | CCCC(NN)C(O)c1ccccc1 (mixture of isomers)
